Paper PMC5743405 (International Journal of Oncology, 2017)

What was measured:
[1] = tested on: C5AR1; assay: PathHunter β-arrestin; type: cell-based; conditions: antagonist mode, 6 μM
How it was run: (§1)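 β-Arrestin recruitment assay: the enzyme acceptor is fused to β-arrestin and the ED fragment to the GPCR. Recruitment restores β-galactosidase, read by chemiluminescence. % activity = 100% × (test − vehicle)/(max control ligand − vehicle). % inhibition = 100% × (1 − (test − vehicle)/(EC80 control − vehicle)). An agonist hit needs >30% activity and RLU > baseline + 3×SD. An antagonist hit needs >35% inhibition and RLU < EC80 RLU − 3×SD.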

[2] = tested on: CMKLR1; assay: PathHunter β-arrestin; type: cell-based; conditions: antagonist mode, 6 μM
How it was run: (§2)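 Engineered cells express the receptor fused to one β-galactosidase fragment (ED) and β-arrestin fused to the complementing fragment (EA). Receptor activation recruits β-arrestin, which restores enzyme activity, and this is read by chemiluminescence (RLU). Agonist % activity is 100% × (test − vehicle)/(maximal control ligand − vehicle). Antagonist mode is challenged with an EC80 control agonist, and % inhibition is 100% × (1 − (test − vehicle)/(EC80 − vehicle)). Hits require >30% activity or >35% inhibition, plus a 3×SD RLU margin.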

[3] = tested on: DRD2S; assay: PathHunter β-arrestin; type: cell-based; conditions: antagonist mode, 6 μM
How it was run: as §2

[4] = tested on: ADRB2; assay: PathHunter β-arrestin; type: cell-based; conditions: 6 μM
How it was run: as §1

[5] = tested on: GPR103; assay: PathHunter β-arrestin; type: cell-based; conditions: 6 μM
How it was run: (§3)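 Vendor-run (DiscoveRx) PathHunter enzyme fragment complementation. β-Arrestin carries the EA fragment and the receptor carries ED; recruitment restores β-gal activity, read by chemiluminescence (RLU). Agonist % activity = vehicle-subtracted RLU relative to max control ligand (gpcrMAX) or to vehicle (orphanMAX). Antagonist % inhibition = 100% × (1 − vehicle-subtracted sample RLU / vehicle-subtracted EC80 agonist control RLU).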

[6] = tested on: GALR1; assay: PathHunter β-arrestin; type: cell-based; conditions: 6 μM
How it was run: as §2

[7] = tested on: TBXA2R; assay: PathHunter β-arrestin; type: cell-based; conditions: 6 μM
How it was run: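 β-Arrestin recruitment to GPCR read by β-galactosidase fragment complementation and chemiluminescence. Agonist: % = 100 × (test − vehicle)/(max control ligand − vehicle), hit at >30% and RLU > baseline + 3 SD. Antagonist, against EC80 agonist: % inhibition = 100 × (1 − (test − vehicle)/(EC80 − vehicle)), hit at >35% and RLU < EC80 − 3 SD.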

[8] = tested on: CXCR6; assay: PathHunter β-arrestin; type: cell-based; conditions: 6 μM
How it was run: as §2

[9] = tested on: CCR9; assay: PathHunter β-arrestin; type: cell-based; conditions: 6 μM
How it was run: as §2

[10] = tested on: TLR10; assay: western blot, JJ012 cells; type: cell-based, human; conditions: vs untreated control, overnight incubation
[11] = tested on: GPR35; assay: PathHunter β-arrestin; type: cell-based; conditions: 6 μM
How it was run: as §3

[12] = tested on: FFAR1; assay: PathHunter β-arrestin; type: cell-based; conditions: agonist mode, 6 μM
How it was run: as §2

[13] = tested on: EDNRB; assay: PathHunter β-arrestin; type: cell-based; conditions: antagonist mode, 6 μM
How it was run: as §2

[14] = tested on: nucleolin; assay: western blot, JJ012 cells; type: cell-based, human; conditions: vs untreated control, overnight incubation
[15] = tested on: CCR7; assay: PathHunter β-arrestin; type: cell-based; conditions: 6 μM
How it was run: as §2

[16] = tested on: MRGPRX2; assay: PathHunter β-arrestin; type: cell-based; conditions: antagonist mode, 6 μM
How it was run: as §3

[17] = tested on: HRH1; assay: PathHunter β-arrestin; type: cell-based; conditions: agonist mode, 6 μM
How it was run: as §3

[18] = tested on: KISS1R; assay: PathHunter β-arrestin; type: cell-based; conditions: 6 μM
How it was run: as §3

[19] = tested on: mTOR kinase (mTORC1); conditions: chondrosarcoma; ref [4],[5]; cited from earlier work
[20] = tested on: MTNR1A; assay: PathHunter β-arrestin; type: cell-based; conditions: 6 μM
How it was run: as §3

[21] = tested on: CXCR5; assay: PathHunter β-arrestin; type: cell-based; conditions: 6 μM
How it was run: as §2

[22] = tested on: MC1R; assay: PathHunter β-arrestin; type: cell-based; conditions: 6 μM
How it was run: as §3

[23] = tested on: TICAM2 (TRAM); assay: western blot, JJ012 cells; type: cell-based, human; conditions: vs untreated control, overnight incubation
[24] = tested on: MUC5B; assay: MUC5B ELISA, JJ012 cell lysates; type: cell-based; conditions: PRP-1 at 1 μg/ml; human JJ012 cell lysates
How it was run: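 Cells trypsinized at confluency and seeded in 6-well clusters at 1×10^6 cells/ml. Test compound added to experimental wells only, controls untreated. Overnight at 37°C, 5% CO2. Cells washed in ice-cold PBS with protease inhibitor, lysed in buffer with protease inhibitor (1:100), scraped and spun at 15,000 × g, 4°C. Protein measured in supernatant. MUC5B quantified with a commercial human MUC5B ELISA kit.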

[25] = tested on: SSTR5; assay: PathHunter β-arrestin; type: cell-based; conditions: agonist mode, 6 μM
[26] = tested on: PTGFR; assay: PathHunter β-arrestin; type: cell-based; conditions: antagonist mode, 6 μM
[27] = tested on: ADRA1B; assay: PathHunter β-arrestin; type: cell-based; conditions: agonist mode, 6 μM
How it was run: as §1

[28] = tested on: CCR3; assay: PathHunter β-arrestin; type: cell-based; conditions: 6 μM
How it was run: as §1

[29] = tested on: TLR4; assay: western blot, JJ012 cells; type: cell-based, human; conditions: vs untreated control, overnight incubation
[30] = tested on: HRH4; assay: PathHunter β-arrestin; type: cell-based; conditions: antagonist mode, 6 μM
How it was run: as §3

[31] = tested on: MC3R; assay: PathHunter β-arrestin; type: cell-based; conditions: 6 μM
How it was run: as §3

[32] = tested on: EDG3; assay: PathHunter β-arrestin; type: cell-based; conditions: antagonist mode, 6 μM
How it was run: as §2

[33] = tested on: CCKBR; assay: PathHunter β-arrestin; type: cell-based; conditions: antagonist mode, 6 μM
How it was run: as §1

[34] = tested on: F2RL1; assay: PathHunter β-arrestin; type: cell-based; conditions: antagonist mode, 6 μM
How it was run: as §2

[35] = tested on: GPR120; assay: PathHunter β-arrestin; type: cell-based; conditions: 6 μM
How it was run: as §3

Substance: Proline rich polypeptide 1 [PRP-1]
- % Inhibition [1]: 3%
- % Inhibition [2]: −2%
- % Inhibition [3]: 6%
- % Activity ([4]; agonist mode): 3%
- % Inhibition ([4]; antagonist mode): −3%
- % Activity ([5]; agonist mode): 2%
- % Inhibition ([5]; antagonist mode): 6%
- % Activity ([6]; agonist mode): 1%
- % Inhibition ([6]; antagonist mode): −4%
- % Activity ([7]; agonist mode): 1%
- % Inhibition ([7]; antagonist mode): −10%
- % Activity ([8]; agonist mode): 2%
- % Inhibition ([8]; antagonist mode): −6%
- % Activity ([9]; agonist mode): 1%
- % Inhibition ([9]; antagonist mode): −6%
- protein expression [10]: no indication of PRP-1 effect
- % Activity ([11]; agonist mode): 1%
- % Inhibition ([11]; antagonist mode): −6%
- % Activity [12]: 3%
- % Inhibition [13]: −1%
- protein expression [14]: no changes in nucleolin protein expression
- % Activity ([15]; agonist mode): 1%
- % Inhibition ([15]; antagonist mode): −2%
- % Inhibition [16]: −8%
- % Activity [17]: 1%
- % Activity ([18]; agonist mode): 1%
- % Inhibition ([18]; antagonist mode): 3%
- mTOR kinase (mTORC1) inhibition [19]: mTOR kinase (mTORC1) inhibitor in chondrosarcoma
- % Activity ([20]; agonist mode): 2%
- % Inhibition ([20]; antagonist mode): −9%
- % Activity ([21]; agonist mode): 1%
- % Inhibition ([21]; antagonist mode): −8%
- % Activity ([22]; agonist mode): −2%
- % Inhibition ([22]; antagonist mode): −2%
- protein expression [23]: upregulated in dose-dependent manner
- MUC5B presence in cell lysates [24]: 440 ng/mL
- % Activity [25]: 1%
- % Inhibition [26]: 1%
- % Activity [27]: 1%
- % Activity ([28]; agonist mode): 2%
- % Inhibition ([28]; antagonist mode): −3%
- protein expression [29]: PRP-1 did not have any effect
- % Inhibition [30]: −9%
- % Activity ([31]; agonist mode): 3%
- % Inhibition ([31]; antagonist mode): −6%
- % Inhibition [32]: 1%
- % Inhibition [33]: −3%
- % Inhibition [34]: 3%
- % Activity ([35]; agonist mode): 1%
- % Inhibition ([35]; antagonist mode): −6%
